Source: PubChem BioAssay (Broad Institute)
IDH1 R132H inh: blocks human IDH1 R132H reductase activity; O75874; diaphorase/resazurin fluorescence, 60 min; inhibition, % at 10 µM; hit rate 0.18% among 70,000; AID 624101; in the data active = inhibition above about 34%; inconclusive = no clear call, values can overlap the other calls; inactive = below about 11%;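 also: 0% = DMSO and 100% = no enzyme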
T cruzi growth-1: T. cruzi proliferation inhibition | T. cruzi beta-gal in NIH3T3, GalScreen luminescence, 90 h | inhibition, % at 8.34 µM | hit rate 5.9% among 77,000 | AID 624255;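 active = mean inhibition above about 93%, with at least 55% of replicates each passing it, limit read from the data, passing the limit was not always enough; inconclusive = only one of those two conditions holds; inactive = neither condition holds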
Pf Dd2 inh: inhibitors of Plasmodium falciparum Dd2 growth. P. falciparum Dd2 growth, SYBR Green, 72 h; active compounds read low. activity change, % at 10 µM. hit rate 2.3% among 94,000. AID 1159554; in the data active = activity change below about -80%; inconclusive = no clear call, values can overlap the other calls
GASC1 inh: KDM4C (human) demethylase inhibition; Q9H3R0; GST-KDM4C 2-372, H3K9me3 peptide, LANCE TR-FRET; inhibition, % at 12.5 µM; hit rate 0.15% among 96,000;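 active = mean replicate inhibition above about 25%, with at least 55% of replicates also reaching it, limit read from the data, passing the limit was not always enough; inconclusive = only one of those two conditions met; inactive = neither condition met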
Target sequence (Q9H3R0 2-372 limits assumed): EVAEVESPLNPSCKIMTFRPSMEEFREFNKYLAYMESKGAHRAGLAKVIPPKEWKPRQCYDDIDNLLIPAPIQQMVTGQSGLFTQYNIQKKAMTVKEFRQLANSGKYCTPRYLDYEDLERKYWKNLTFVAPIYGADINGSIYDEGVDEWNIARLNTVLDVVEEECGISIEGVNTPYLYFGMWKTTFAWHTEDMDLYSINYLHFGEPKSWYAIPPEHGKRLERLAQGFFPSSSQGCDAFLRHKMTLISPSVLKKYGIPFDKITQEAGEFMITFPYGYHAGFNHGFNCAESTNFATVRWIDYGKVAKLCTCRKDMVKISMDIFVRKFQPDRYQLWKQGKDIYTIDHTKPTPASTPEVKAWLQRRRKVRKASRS
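Material: GST-tagged GASC-1 (JMJD2C) catalytic fragment, aa 2-372. Input: enzyme final amount 10 nM. Medium: HEPES buffer, pH 7.5, plus ascorbate. Reagent: H3K9me3 peptide substrate, Fe(II), 2-oxoglutarate. Doses: single dose. Times: reaction 30 min RT, detection step 1 h RT. Measured by: LANCE TR-FRET. Evaluation: Fall in 671/618 emission ratio as inhibition.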
T cruzi growth-2: inhibitors of T. cruzi proliferation | inhibition, % at 8.35 µM | shares compounds with T cruzi growth-1 | hit rate 72% among 5,600 | T. cruzi beta-gal in NIH3T3, GalScreen luminescence, 90 h;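 active = mean replicate inhibition above about 95% and at least 55% of replicates individually reaching it, limit read from the data; inconclusive = only one of the two criteria is met; inactive = neither criterion is met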
T cruzi growth-3: Trypanosoma cruzi proliferation inhibition | shares compounds with T cruzi growth-1 | T. cruzi beta-gal in NIH3T3, GalScreen luminescence, 90 h | inhibition, % at 2.09 µM | hit rate 21% among 5,600;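 active = mean inhibition above about 95%, with at least 55% of replicates also reaching it, limit read from the data; inconclusive = meets just one of the two conditions; inactive = meets neither condition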;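 also: plate controls were neutral control median for no effect and positive control median for full effect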
3T3 cytotox: kills mouse NIH/3T3 fibroblasts; shares compounds with T cruzi growth-1; AID 651742; NIH/3T3 viability, CellTiter-Glo ATP luminescence, 90 h; cytotoxicity (signal decrease), % at 8.35 µM; hit rate 14% among 5,600;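 active = mean signal decrease across replicates above about 35% based on untreated-well scatter, with enough replicates individually passing, limit read from the data; inconclusive = no rule stated though some were filed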;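 also: 0% = median of neutral control wells and 100% = median of positive control wells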
NIH3T3 tox 2: cytotoxicity in mouse NIH/3T3 fibroblasts. inhibition, % at 24.9 µM. shares compounds with T cruzi growth-1. AID 651744. NIH/3T3 viability, CellTiter-Glo ATP luminescence, 90 h. hit rate 56% among 5,600;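 active = mean loss of cell viability signal at or above a set limit, and enough replicates individually reaching it; inconclusive = meets only the mean limit or only the replicate share; inactive = meets neither condition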;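 also: 0% = median of neutral control wells and 100% = median of positive control wells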
An asterisk follows results filed as active; u = inconclusive; x = no result shown. Most compounds without a hit are left out; they make up all but 5.8% or so of the library.

SMILES	IDH1 R132H inh	T cruzi growth-1	Pf Dd2 inh	GASC1 inh	T cruzi growth-2	T cruzi growth-3	3T3 cytotox	NIH3T3 tox 2
CCCNC(=O)N1[C@H](CN(C)C(C)=O)[C@@H](c2ccc(C3=CCCC3)cc2)[C@@H]1CO	x	u	4	3	-9	-21	-2	2
O=C(c1cccnc1)N1C[C@@H]2[C@H](c3ccccc31)[C@H](CO)N2C(=O)CN1CCOCC1	x	-14	20	6	x	x	x	x
CCCC#Cc1ccc2c(c1)O[C@@H](CN(C)C(=O)C1CCC1)[C@H](C)CN([C@@H](C)CO)S2(=O)=O	x	92	-56	-2	x	x	x	x
CO[C@H]1CN(C)C(=O)c2cc(NC(=O)C3CCCCC3)ccc2OC[C@H](C)NC[C@H]1C	0	107*	-5	0	9	-3	7	4
CCCC#Cc1ccc([C@@H]2[C@@H](CO)N(C(=O)C3CCCC3)[C@H]2C#N)cc1	x	100*	-32	0	97*	98*	-1	5
O=C(C1CCCC1)N1CCCCN2[C@H](CO)[C@@H](c3ccc(C#CC4(O)CCCC4)cc3)[C@@H]2C1	x	-23	-8	x	x	x	x	x
C[C@H]1CN([C@@H](C)CO)C(=O)CCCn2cc(nn2)CO[C@H]1CN(C)C(=O)c1ccc(N2CCN(C)CC2)cc1	1	u	-6	1	42	-20	-25	-38
O=C(Nc1nccs1)[C@H]1[C@H](CO)[C@H]2Cn3c(ccc(-c4cccnc4)c3=O)[C@H]2N1CC1CCCC1	x	u	-9	4	20	-3	11	54*
Cc1ccc(S(=O)(=O)Nc2ccc3c(c2)C(=O)N([C@H](C)CO)C[C@@H](C)[C@H](CN(C)S(=O)(=O)c2ccc(Cl)cc2)O3)cc1	x	x	-41	0	x	x	x	x
Cc1noc(C)c1S(=O)(=O)Nc1ccc2c(c1)CC(=O)N([C@H](C)CO)C[C@@H](C)[C@H](CN(C)C(=O)Nc1ccc3c(c1)OCO3)O2	0	-1	12	0	x	x	x	x
CC(=O)N(C)C[C@@H]1Oc2cc(C#CCN(C)C)ccc2S(=O)(=O)N([C@H](C)CO)C[C@H]1C	1	67	14	17	x	x	x	x
CCCC(=O)Nc1ccc2c(c1)C(=O)N(C)C[C@@H](OC)[C@H](C)CN(C(C)=O)[C@@H](C)CO2	0	-7	18	0	x	x	x	x
O=C(Nc1ccc(F)cc1)N1CCCCN2[C@H](CO)[C@H](c3ccc(C#CC4CC4)cc3)[C@@H]2C1	x	106*	4	-1	107*	59	26	24
O=C(C[C@@H]1C[C@@H]2c3cc(NC(=O)c4ccc5c(c4)OCO5)ccc3O[C@@H]2[C@H](CO)O1)NCc1ccc(Cl)cc1	0	9	-10	-1	x	x	x	x
C/C=C/c1ccc2c(c1)O[C@@H](CN(C)C(=O)Cc1ccncc1)[C@@H](C)CN([C@H](C)CO)S2(=O)=O	0	-11	-58	-4	x	x	x	x
C[C@H](CO)N1C[C@H](C)[C@@H](CN(C)C(=O)Nc2ccc(F)cc2)OCCCC[C@H](C)Oc2ccc(NC(=O)Nc3cccc4ccccc34)cc2C1=O	3	105*	-32	12	107*	55	9	u
C[C@H]1CN([C@@H](C)CO)S(=O)(=O)c2ccc(C#CC(C)(C)O)cc2O[C@@H]1CN(C)Cc1ccc(-c2ccccc2)cc1	x	118*	-58	0	98*	112*	120*	104*
Cc1ccc(S(=O)(=O)Nc2ccc3c(c2)C(=O)N([C@H](C)CO)C[C@@H](C)[C@@H](CN(C)S(=O)(=O)c2ccc(C)cc2)OCCCC[C@@H](C)O3)cc1	x	93	-79	-2	x	x	x	x
C[C@H](CO)N1C[C@H](C)[C@H](CN(C)S(=O)(=O)c2ccccc2F)Oc2ncc(C#Cc3ccccc3F)cc2C1=O	0	u	-34	-3	106*	69	26	58*
